Measurements reported in ChEMBL document CHEMBL1145371, “Synthesis and preliminary evaluation of mono-[123I]iodohypericin monocarboxylic acid as a necrosis avid imaging agent” (Bioorg Med Chem Lett, 2007).
“And” between values parts separate entries of the source, which are not always exact repeats. Equal values may be shown once.

What was measured:
Liver [1] = assay: Biodistribution in liver of NMRI mouse at 185 KBq, iv after 24 hrs; assay type: ADME, organism-based; details: in vivo
Kidney [2] = assay: Biodistribution in kidney of NMRI mouse at 185 KBq, iv after 24 hrs; assay type: ADME, organism-based; details: in vivo
Lung = assay: Biodistribution in lung of NMRI mouse at 185 KBq, iv after 24 hrs; assay type: ADME, organism-based; details: in vivo
Liver [3] = assay: Biodistribution in liver of NMRI muse at 185 KBq, iv after 4 hrs; assay type: ADME, organism-based; details: mouse, in vivo
Brain [4] = assay: Biodistribution in brain of NMRI mouse at 185 KBq, iv after 24 hrs; assay type: ADME, organism-based; details: in vivo
Liver [5] = assay: Biodistribution in liver of NMRI mouse at 185 KBq, iv after 30 mins; assay type: ADME, organism-based; details: in vivo, 0.5 h
Blood [6] = assay: Biodistribution in blood of NMRI mouse at 185 KBq, iv after 24 hrs; assay type: ADME, organism-based; details: in vivo
Kidney [7] = assay: Biodistribution in kidney of NMRI mouse at 185 KBq, iv after 4 hrs; assay type: ADME, organism-based; details: in vivo
[8] = Biodistribution in intestine + faeces of NMRI mouse at 185 KBq, iv after 24 hrs; assay type: ADME, organism-based; details: in vivo
Kidney [9] = assay: Biodistribution in kidney of NMRI mouse at 185 KBq, iv after 30 mins; assay type: ADME, organism-based; details: in vivo, 0.5 h
Blood [10] = assay: Biodistribution in blood of NMRI mouse at 185 KBq, iv after 30 mins; assay type: ADME, organism-based; details: in vivo, 0.5 h
[11] = Biodistribution in carcass of NMRI mouse at 185 KBq, iv after 30 mins; assay type: ADME, organism-based; details: in vivo, 0.5 h
Brain [12] = assay: Biodistribution in brain of NMRI mouse at 185 KBq, iv after 30 mins; assay type: ADME, organism-based; details: in vivo, 0.5 h
Blood [13] = assay: Biodistribution in blood of NMRI mouse at 185 KBq, iv after 4 hrs; assay type: ADME, organism-based; details: in vivo
[14] = Biodistribution in intestine + faeces of NMRI mouse at 185 KBq, iv after 30 mins; assay type: ADME, organism-based; details: in vivo, 0.5 h
Urinary bladder [15] = assay: Biodistribution in bladder of NMRI mouse at 185 KBq, iv after 30 mins; assay type: ADME, organism-based; details: in vivo, 0.5 h
Brain [16] = assay: Biodistribution in brain of NMRI mouse at 185 KBq, iv after 4 hrs; assay type: ADME, organism-based; details: in vivo
[17] = Partition coefficient, log P of the compound; assay type: physicochemical; details: octanol/water
Procedure, shortened: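 Octanol/buffer partitioning against 0.025 M phosphate buffer, pH 7.4; log P reported as mean ± deviation of n = 6 determinations.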

Urinary bladder [18] = assay: Biodistribution in bladder of NMRI mouse at 185 KBq, iv after 24 hrs; assay type: ADME, organism-based; details: in vivo
[19] = Biodistribution in intestine + faeces of NMRI mouse at 185 KBq, iv after 4 hrs; assay type: ADME, organism-based; details: in vivo
[20] = Biodistribution in carcass of NMRI mouse at 185 KBq, iv after 24 hrs; assay type: ADME, organism-based; details: in vivo
[21] = Biodistribution in carcass of NMRI mouse at 185 KBq, iv after 4 hrs; assay type: ADME, organism-based; details: in vivo
[22] = Biodistribution in spleen + pancreas of NMRI mouse at 185 KBq, iv after 24 hrs; assay type: ADME, organism-based; details: in vivo
[23] = Biodistribution in spleen + pancreas of NMRI mouse at 185 KBq, iv after 30 mins; assay type: ADME, organism-based; details: in vivo, 0.5 h
Urinary bladder [24] = assay: Biodistribution in bladder of NMRI mouse at 185 KBq, iv after 4 hrs; assay type: ADME, organism-based; details: in vivo

Q: With `Cc1cc(O)c2c(=O)c3c(O)cc(O)c4c5c(O)c([123I])c(O)c6c(=O)c7c(O)cc(C(=O)O)c8c1c2c(c34)c(c78)c65` as the compound, how does the Drug uptake (Liver [1]) read?
A: 4.7 %ID and 2.7 % ID/g

Q: What about the Drug uptake (Kidney [2]) of the same compound?
A: 1 %ID and 1.9 % ID/g

Q: And the Drug uptake (Lung)?
A: 0.1 %ID and 0.2 % ID/g

Q: And the Drug uptake (Liver [3])?
A: 22.4 %ID and 13.2 % ID/g

Q: And the Drug uptake (Brain [4])?
A: 0 %ID

Q: And the Drug uptake (Liver [5])?
A: 64.4 %ID and 33.7 % ID/g

Q: And the Drug uptake (Blood [6])?
A: 0.1 %ID

Q: And the Drug uptake (Kidney [7])?
A: 2.6 %ID and 4.8 % ID/g

Q: And the Drug uptake [8]?
A: 69.4 %ID

Q: What about the Drug uptake (Kidney [9]) of the same compound?
A: 2.9 %ID and 4.4 % ID/g

Q: And the Drug uptake (Blood [10])?
A: 3.3 %ID and 1.3 % ID/g

Q: What about the Drug uptake [11] of the same compound?
A: 13.2 %ID

Q: What about the Drug uptake (Brain [12]) of the same compound?
A: 0 %ID

Q: What about the Drug uptake (Blood [13]) of the same compound?
A: 1.6 %ID and 0.6 % ID/g

Q: And the Drug uptake [14]?
A: 13.2 %ID

Q: What about the Drug uptake (Urinary bladder [15]) of the same compound?
A: 0.3 %ID

Q: And the Drug uptake (Brain [16])?
A: 0 %ID

Q: What about the logP [17] of the same compound?
A: 1.47

Q: What about the Drug uptake (Urinary bladder [18]) of the same compound?
A: 21.1 %ID

Q: What about the Drug uptake [19] of the same compound?
A: 50.5 %ID

Q: And the Drug uptake [20]?
A: 2.8 %ID

Q: What about the Drug uptake [21] of the same compound?
A: 10.3 %ID

Q: What about the Drug uptake [22] of the same compound?
A: 0.2 %ID and 0.5 % ID/g

Q: And the Drug uptake [23]?
A: 1.3 %ID and 3.9 % ID/g

Q: And the Drug uptake (Urinary bladder [24])?
A: 7.1 %ID

Q: With `Cc1cc(O)c2c(=O)c3c(O)cc(O)c4c5c(O)c([123I])c(O)c6c(=O)c7c(O)cc(C)c8c1c2c(c34)c(c78)c65` as the compound, how does the Drug uptake (Blood [13]) read?
A: 28.2 % ID/g
